# Rows were chosen to be rich in hits. Some 0.99% of all compounds tested hit in one or more screens of this group.
# Ins promoter up – insulin promoter activators in MIN6 cells, imaging, high-content screening, mouse beta cells | MIN6 insulin promoter-GFP reporter; stronger effect = higher value | z-score at 5 µM | hit rate 0.3% among 190,000 | AID 1625, 2009;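 active = z-score above 3 at 5 µM with at least 500 cells counted in the well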
# GRK2 aptamer HTS – compounds blocking aptamer binding on GRK2 – biochemical, human GRK2, bead flow cytometry, HTS, primary screen. Beta-adrenergic receptor kinase 1 (Homo sapiens), P25098. AID 488847, 2010. FAM-aptamer displacement from GRK2. inhibition of aptamer binding, % at 10 µM. hit rate 0.59% among 330,000;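 active = inhibition of aptamer binding above 40%, roughly 3 SD of noise, on plates passing a quality check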;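 also: median bead fluorescence of bound FAM aptamer so fluorescent compounds give negative values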
# ABCG2 inh – ABCG2 efflux pump inhibitors, primary screen, multiplex with ABCB1, IgMXP3 cells, flow cytometry; JC-1 efflux; inhibition, % at 6.6 µM; hit rate 0.1% among 190,000;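 active = inhibition above 80%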;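 also: 0% = DMSO and 100% = nicardipine control wells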
# Target sequence (Q9UNQ0 whole entry, looked up): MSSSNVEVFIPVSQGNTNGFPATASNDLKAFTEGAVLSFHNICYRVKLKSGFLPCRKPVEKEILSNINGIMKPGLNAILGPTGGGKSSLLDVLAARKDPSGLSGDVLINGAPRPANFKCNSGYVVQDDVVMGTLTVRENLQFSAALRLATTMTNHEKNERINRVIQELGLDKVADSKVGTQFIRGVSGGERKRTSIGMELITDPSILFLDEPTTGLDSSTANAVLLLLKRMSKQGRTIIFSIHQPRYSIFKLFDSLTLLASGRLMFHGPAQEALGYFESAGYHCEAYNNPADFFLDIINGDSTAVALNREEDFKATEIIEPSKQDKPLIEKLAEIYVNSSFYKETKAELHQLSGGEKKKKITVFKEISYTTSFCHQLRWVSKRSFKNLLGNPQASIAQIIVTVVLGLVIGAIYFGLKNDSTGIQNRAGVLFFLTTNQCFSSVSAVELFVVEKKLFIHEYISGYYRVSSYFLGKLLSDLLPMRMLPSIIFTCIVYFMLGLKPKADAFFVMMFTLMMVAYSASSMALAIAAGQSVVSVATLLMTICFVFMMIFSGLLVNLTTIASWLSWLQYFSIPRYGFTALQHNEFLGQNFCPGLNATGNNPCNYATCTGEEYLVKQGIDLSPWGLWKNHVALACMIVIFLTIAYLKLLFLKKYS
#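 Incubation: cells with compound and JC-1, 10 min at 25 °C, rotating, no wash / Test system: IgMXP3 (ABCG2) plus far-red-tagged CCRF-Adr (ABCB1) cells / Compound dosing: one concentration, 6.6 µM final / Also added: JC-1 fluorescent substrate / Evaluation: efflux inhibition in percent versus controls / Detection: flow cytometry, 530 nm JC-1 signal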
# DDE Tn7 FP inh – inhibitors of Tn7 peptide binding to fibrin DD(E), primary screen, biochemical, fluorescence polarization, human fibrin, Tn7 probe. inhibition, % at 8.3 µM. FP displacement of FITC-Tn7 peptide from fibrin DD(E); 0% = median of compound wells per plate. hit rate 0.13% among 370,000. AID 720508, 2013. Fibrinogen beta chain (Homo sapiens), P02675;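 active = inhibition above the mean of compounds falling within the control limits plus 3 SD of them, cut at about 14% in these data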;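 also: 0% = plate median of compound wells and 100% = 10 µM Aha-Tn7 peptide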
#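 Measure: % inhibition scaled between sample-field median and high-control FP; Test system: human fibrin DD(E); Quantity: 2 µM final DD(E) protein; Doses: one dose, 8.3 µM nominal; Schedule: compound with protein 10 min, then 3 h after probe, room temperature; Detection: fluorescence polarization; Medium: Tris buffer with calcium and detergent, pH 7.8.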
# DDE Tn6 FP inh – inhibitors of Tn6 peptide binding to fibrin DD(E), primary screen, biochemical, fluorescence polarization, human fibrin, Tn6 probe; Fibrinogen beta chain (Homo sapiens), P02675; inhibition, % at 8.3 µM; Fibrin DD(E) TRITC-Tn6 fluorescence polarization displacement; hit rate 0.21% among 370,000;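 active = inhibition above a per-campaign cutoff: mean of compounds within control limits plus 3 SD, cut at about 15% in these data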;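 also: 0% = median of all compound wells on the plate and 100% = blocking peptide control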
# ABCB1 block – ABCB1 efflux pump inhibitors, primary screen, cell-based, multiplex, flow cytometry, ABCG2 counter-screen. hit rate 0.067% among 190,000. CCRF-Adr cells, JC-1 efflux. AID 1326, 2008. inhibition, % at 6.6 µM; in the data active = inhibition above about 40%;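 also: 0% = vehicle and 100% = reference inhibitor; higher value means more JC-1 retained so stronger ABCB1 efflux block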
# GRK2 inh confirm – GRK2 aptamer-displacing inhibitors, retest, confirmation, biochemical, cherry pick 1, bead flow cytometry; shares compounds with GRK2 aptamer HTS; bead-bound GRK2, FAM-aptamer displacement; aptamer displacement, % at 10 µM; hit rate 4% among 2,000;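 active = aptamer displacement above 40%, near three times the noise of non-fluorescent compounds, on plates passing quality checks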;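 also: negative values mostly reflect intrinsic compound fluorescence rather than true enhancement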
# Aptamer quench SP – quenches fluorescent RNA aptamer, GRK2 hit artifact. Carboxyfluorescein RNA aptamer on beads, flow cytometry quenching; stronger effect = lower value. shares compounds with GRK2 aptamer HTS. 2,000 tested, under 10 active. fluorescence response (% of DMSO), % at 10 µM;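 active = compounds that quench the bead-bound fluorescent RNA probe, cutting fluorescence to under half of the solvent control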;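 also: counterscreen run without GRK2 so only probe quenching by compound is measured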
# GRK2 confirm 2 – GRK2 aptamer-displacing inhibitors, hit retest, confirmation, biochemical, cherry pick 2, bead flow cytometry | shares compounds with GRK2 aptamer HTS | bead-bound GRK2, FAM-aptamer displacement | inhibition of aptamer binding, % at 10 µM | 360 tested, under 10 active;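 active = inhibition of aptamer binding above 40%, about triple the noise seen with nonglowing compounds, on plates passing quality control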;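 also: negative values mostly come from compounds that fluoresce themselves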
# FAM quench CP2 – aptamer fluorescence quenching in GRK2 counter-screen | 360 tested, under 10 active | carboxyfluorescein RNA aptamer beads, flow cytometry quenching; stronger effect = lower value | AID 588494 | fluorescence response vs DMSO, % at 10 µM | shares compounds with GRK2 aptamer HTS;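 active = response vs DMSO under 50%, meaning signal dropped by over half, treated as fluorescence quencher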;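 also: labelled aptamer on streptavidin beads without GRK2 as a quench counter-screen; 100% = bead fluorescence of DMSO wells and lower means quenching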
# * = called active by the depositor; . = no result shown.
SMILES,Ins promoter up,GRK2 aptamer HTS,ABCG2 inh,DDE Tn7 FP inh,DDE Tn6 FP inh,ABCB1 block,GRK2 inh confirm,Aptamer quench SP,others
O=C(NNc1nc2cc3c(cc2s1)OCCO3)c1ccccc1,0.08,2,3,1,3,0,.,.,
COC(=O)[C@]12C[C@H](CC(=O)N3CCN(C(=O)C4CC4)CC3)C(=O)N(Cc3ccco3)C1=C[C@H](C(C)C)O[C@@H]2C1CC1,.,.,.,1,-11,.,.,.,
CCOc1cc(/C=C2\SC(=NC)N(C)C2=O)c(Br)cc1OC(C)=O,.,74*,.,-1,3,.,0,92,
O=C(COC(=O)CNC(=O)C1CCCCC1)Nc1ccccc1,.,0,.,-2,8,.,.,.,
CCCn1c2ccccc2c2cn[nH]c(=O)c21,.,18,.,-5,1,.,0,99,
COc1ccc(N2CCN(C(=O)CCCOc3cc(=O)n(C)c4ccccc34)CC2)cc1,-1.1,56*,4,1,-5,1,-1,99,
COC(=O)[C@]12C[C@H](CC(=O)NCc3cccs3)C(=O)N(Cc3ccco3)C1=C[C@H](C1CCCC1)O[C@@H]2C,.,.,.,-7,1,.,.,.,
COc1ccc(C(=O)Nc2ccc(Nc3ccccc3)cc2)cc1OC,.,86*,.,-5,-1,.,0,101,
Cc1ccccc1C(=O)N1CCC(C(=O)Nc2ccc(C(C)C)cc2)CC1,.,8,.,1,-2,.,.,.,
COc1ccc(O)c(C2=Nc3ccccc3N=C(c3ccco3)C2)c1,-0.01,0,3,3,2,1,.,.,
COc1ccc(-n2nc(C(=O)NCC(=O)NCCN(C)C)c3ccccc3c2=O)cc1,.,23,.,-2,-11,.,3,93,
COc1cccc(-c2oc3c(c2C#CC2(N)CCCCC2)C(O)CCC3)c1 (centres undefined),.,.,.,3,5,.,.,.,
O=S1(=O)c2ccc(N3CCN(Cc4ccccc4F)CC3)cc2Oc2ccccc2CN1Cc1cn(Cc2ccccc2C(F)(F)F)nn1,.,.,.,0,0,.,.,.,
CNc1ccccc1/C(O)=C(\C#N)C(=O)NCc1cccs1,.,.,.,2,-7,.,.,.,
O=C(NCCc1ccccc1F)c1[nH]c(C(F)(F)F)nc1-c1ccccc1,.,.,.,-2,-2,.,.,.,
O=C(OCC#CCSc1nnc(-c2cccc3ccccc23)o1)C1CCCC1,.,.,.,8,1,.,.,.,
O=C(NC1CC1)c1cccc(NC(=O)c2cnn(-c3ccccc3)n2)c1,.,4,.,3,6,.,-1,94,
O=C(c1cc(-c2ccncc2)nc2ccc(Br)cc12)N1CCN(c2ccccn2)CC1,-0.86,93*,4,-2,-1,3,-5,98,
O=C(N/N=C/c1cccnc1)c1cccc(NC(=O)c2ccc(Cl)cc2)c1,.,39,.,.,.,.,-5,93,
COc1ccccc1C(=O)Nc1ccc(N2CCCCC2)cc1,0.14,0,28,3,-1,0,.,.,
Cc1onc(-c2c(F)cccc2Cl)c1C(=O)OCC(=O)Nc1cccc(S(=O)(=O)N(C)C)c1,.,.,.,0,-4,.,.,.,
Cc1ccc(-c2ccnc(-c3ccc(O)cc3)n2)cc1,-0.94,0,1,-3,-7,-1,.,.,
c1coc(CNc2c3c(nc4ccccc24)CCC3)c1,-0.2,0,29,-1,6,0,.,.,GRK2 confirm 2=2;FAM quench CP2=101
CC[C@H](C)/C=C/C1=CC2=C(Cl)C(=O)[C@@]3(C)OC(=O)C(C(=O)[C@H](C)[C@@H](C)O)=C3C2=CO1,.,69*,.,.,.,.,3,104,
COc1cccc(OC)c1C(=O)Nc1ccc(N2CCCC2)cc1,.,100*,.,4,-11,.,3,93,
SMILES,Ins promoter up,GRK2 aptamer HTS,ABCG2 inh,DDE Tn7 FP inh,DDE Tn6 FP inh,ABCB1 block,GRK2 inh confirm,Aptamer quench SP,others
O=C(CSc1nnc(-c2ccc(O)cc2)n1-c1ccccc1)CC(=O)Nc1ccccc1,1.4,92*,-8,-6,-4,-2,.,.,GRK2 confirm 2=-19;FAM quench CP2=102
COC(=O)[C@]12C[C@H](CC(=O)N3CCCC3)C(=O)N(Cc3cccc4ccccc34)C1=C[C@H](C1CCCC1)O[C@@H]2C,.,.,.,-10,-1,.,.,.,
CCC(=O)Oc1ccc2c(C)cc(=O)oc2c1C(=O)CC,-0.29,100*,.,-7,1,.,3,101,
COc1ccc(OCCN2CCN(C(=O)c3ccc(OC(F)F)c(OC)c3)CC2)cc1,.,56*,.,-3,8,.,0,103,
Nc1c(C(=O)NCc2cccs2)nnn1CC(=O)Nc1cccc(Cl)c1,-0.33,42*,-1,-3,-4,0,.,.,GRK2 confirm 2=2;FAM quench CP2=97
CCC(=O)Nc1ccccc1C(=O)C(=O)Nc1ccccc1,0.38,40,16,-2,-2,1,-2,97,
Cc1cc(NC(=O)c2ccccc2C)n(-c2cccc(F)c2)n1,.,100*,.,-8,-2,.,1,103,
CC(C)NC(=O)NC(=O)CSc1nnc(COc2ccccc2Cl)o1,-0.3,71*,1,2,1,0,-3,103,
CC(=O)c1c(C)[nH]c(C(=O)CN2C(=O)NC(C)(c3ccc(C)cc3)C2=O)c1C (centres undefined),-0.83,54*,1,0,-4,0,-2,103,
CCOC(=O)CC[C@H]1CC[C@]2(CCCN(Cc3ccccc3)C2)O1,.,.,.,1,5,.,.,.,
Cc1ccc(-c2[nH]nc(N)c2N=Nc2ccccc2C)cc1,0.74,2,0,-3,-5,0,.,.,
CN(CCc1ccccn1)C(=O)c1cc2ccccn2n1,.,.,.,4,2,.,.,.,
